Laboratory results published in ChEMBL document CHEMBL3351606, “Targeting (cellular) lysosomal acid ceramidase by B13: design, synthesis and evaluation of novel DMG-B13 ester prodrugs” (Bioorg Med Chem, 2014).
In brackets after ≈: the same amount, converted by molar mass. Activity calls are given as the source filed them. No cut-off for these calls is given here.

Columns and labels:
Acid ceramidase = target: T1, Acid ceramidase (Homo sapiens, UniProt Q13510); experiment: Inhibition of ACDase in human MCF7 cell lysate using [9,10-3H] De-C16-Cer substrate after 1 hr by scintillation counting analysis
T1 sequence (Q13510 whole entry): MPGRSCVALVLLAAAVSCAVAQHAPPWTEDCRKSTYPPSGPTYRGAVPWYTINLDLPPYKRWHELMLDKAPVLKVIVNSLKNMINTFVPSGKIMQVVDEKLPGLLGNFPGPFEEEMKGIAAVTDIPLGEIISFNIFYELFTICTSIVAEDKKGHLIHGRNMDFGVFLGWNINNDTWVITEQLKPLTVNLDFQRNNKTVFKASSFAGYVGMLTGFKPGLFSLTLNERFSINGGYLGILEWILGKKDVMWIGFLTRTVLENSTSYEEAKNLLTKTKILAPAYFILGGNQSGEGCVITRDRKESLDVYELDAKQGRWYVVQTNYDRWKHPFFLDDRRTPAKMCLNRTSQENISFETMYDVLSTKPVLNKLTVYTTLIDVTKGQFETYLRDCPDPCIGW

[1] = target: T2, Acid ceramidase (Homo sapiens) (UniProt Q13510); experiment: Inhibition of ACDase in human MCF7 cell lysate using [9,10-3H] De-C16-Cer substrate at 50 uM after 1 hr by scintillation counting analysis; assay type: cell-free
T2 sequence (whole entry): T1 sequence (Q13510 whole entry)
Method in brief: (§1)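 ACDase activity in MCF7 lysate (pH 4.5): [9,10-3H] D-e-C16-Cer and compound dried with 0.2% Triton X-100/0.4% cholate, then protein and 0.2 M acetate buffer with 0.5% Triton X-100 (pH 4.5) added; 1 h at 37 °C, stopped with Dole's solution; released [3H]palmitic acid scintillation-counted, pmol/mg protein/h, % control; duplicates.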

MCF7 [2] = experiment: Reduction in Sph level in human MCF7 cells at 30 uM by LC-MS/MS analysis; assay type: functional, cell-based
MCF7 [3] = experiment: Reduction in Sph level in human MCF7 cells at 50 uM after 5 hrs by LC-MS/MS analysis; assay type: functional; conditions: MCF7, 5 h
MCF7 [4] = experiment: Reduction in Sph level in human MCF7 cells at 50 uM after 24 hrs by LC-MS/MS analysis; assay type: functional; conditions: MCF7, 24 h
MCF7 [5] = experiment: Induction in Cer level in human MCF7 cells at 50 uM after 1 hr by LC-MS/MS analysis; assay type: functional
MCF7 [6] = experiment: Induction in Cer level in human MCF7 cells at 50 uM after 24 hrs hr by LC-MS/MS analysis; assay type: functional
[7] = Solubility in water at 25 degC; assay type: physicochemical
MCF7 [8] = experiment: Drug formation in human MCF7 cells treated with LCL522 up to 2 to 5 hrs by LC-MS/MS analysis; assay type: ADME, cell-based
Method in brief: (§2)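 MCF7 cells (RPMI 1640, 10% FBS) treated with test compound or vehicle (ethanol) over a time course up to 24 h; after washing with cold PBS and scraping, pellets spiked with internal standards, lipids extracted (ethyl acetate/isopropanol/water) and compounds quantified by LC–MS/MS in positive MRM mode against calibration curves, normalized to lipid phosphate; duplicates.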

[9] = target: T2, Acid ceramidase (Homo sapiens); experiment: Inhibition of ACDase in human MCF7 cells at 10 uM after 1 hr by cellular/scintillation counting analysis; assay type: cell-based
Method in brief: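 MCF7 cells treated 1 h with compound or vehicle, washed in cold PBS and scraped; lysate ACDase activity then measured at pH 4.5 with [9,10-3H] D-e-C16-Cer, 1 h at 37 °C, released [3H]palmitic acid counted; pmol/mg protein/h, % control; quadruplicates.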

MCF7 [10] = experiment: Effect on lysosomal stability in human MCF7 cells assessed as recovery of Lysotracker Red uptake at 10 uM after 5 hrs by FACS analysis; assay type: functional, cell-based
Method in brief: (§3)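 MCF7 cells seeded overnight, medium switched to 2% FBS with compound in ethanol or ethanol alone, 1 or 5 h at 37 °C, then Lysotracker Red DND-99 200 nM for 30 min at 37 °C. Cells trypsinized, washed and analysed by FACS (564–606 nm), at least 10,000 events per sample; lower fluorescence read as higher lysosomal pH; triplicates, % of control.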

[11] = target: T2, Acid ceramidase (Homo sapiens); conditions: MCF7, 50 uM
[12] = target: T2, Acid ceramidase (Homo sapiens); conditions: MCF7, 50 uM; remark: listed apart in the source
[13] = target: T2, Acid ceramidase (Homo sapiens); conditions: MCF7, 50 uM; remark: listed apart in the source
[14] = tested on: Alkaline ceramidase 2 (Homo sapiens); experiment: Inhibition of AlkCDase in microsomes of human HeLa cells using D-e-C18:1-Cer substrate up to 250 uM after 30 mins
[15] = Toxicity in rat; assay type: organism-based; conditions: in vivo
MCF7 [16] = experiment: Drug uptake in human MCF7 cells assessed as drug level at 10 uM after 24 hrs by LC-MS/MS analysis; assay type: ADME, cell-based; conditions: mcf7, 24 h; method in brief: as §2
[17] = target: T2, Acid ceramidase (Homo sapiens); experiment: Inhibition of ACDase in human MCF7 cell lysate using [9,10-3H] De-C16-Cer substrate at 20 uM after 1 hr by scintillation counting analysis; assay type: cell-free; method in brief: as §1
MCF7 [18] = experiment: Reduction in Sph level in human MCF7 cells at 10 uM after 1 hr by LC-MS/MS analysis; assay type: ADME, cell-based; conditions: MCF7, 1 h
Method in brief: (§4)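 MCF7 cells treated 1 h with compound or ethanol vehicle; pellets spiked with internal standards, lipids extracted and Sph and total Cer quantified by LC–MS/MS in MRM mode, expressed as pmol per nmol lipid phosphate and as % of control; duplicates.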

MCF7 [19] = experiment: Induction in Cer level in human MCF7 cells at 10 uM after 1 hr by LC-MS/MS analysis; assay type: functional; method in brief: as §4
MCF7 [20] = experiment: Effect on lysosomal stability in human MCF7 cells assessed as increase in Lysotracker Red uptake at 10 uM after 5 hrs by FACS analysis; assay type: ADME, cell-based; conditions: mcf7, 5 h; method in brief: as §3
MCF7 [21] = experiment: Reduction in alpha-ACDase level in human MCF7 cells at 10 uM by scintillation counting analysis; assay type: functional, cell-based; conditions: in the assay text read “Western blot analysis” for “scintillation counting analysis”, TDE = time-dependent effect
Method in brief: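 MCF7 cells treated 1 and 5 h with compound or vehicle; lysates (35 µg protein) run on SDS gels, blotted, probed with mouse monoclonal anti-ACDase and HRP secondary; bands of the cleaved alpha-ACDase chain quantified by densitometry, normalized to actin, % control.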

MCF7 [22] = experiment: Reduction in Sph level in human MCF7 cells at 1 uM after 1 hr by LC-MS/MS analysis; assay type: ADME, cell-based; conditions: MCF7, 1 h, read-out: INH; method in brief: as §4
MCF7 [23] = experiment: Reduction in Sph level in human MCF7 cells at 1 uM after 5 hrs by LC-MS/MS analysis; assay type: ADME, cell-based; conditions: MCF7, 5 h
[24] = target: Neutral ceramidase (Homo sapiens) (UniProt Q9NR71); experiment: Inhibition of NCDase in human HeLa cells expressing ASAH2 assessed as increase in Sph level at 10 uM after 1 hr by LC-MS/MS analysis; assay type: cell-based
Chain of Neutral ceramidase (Homo sapiens) (Q9NR71 whole entry): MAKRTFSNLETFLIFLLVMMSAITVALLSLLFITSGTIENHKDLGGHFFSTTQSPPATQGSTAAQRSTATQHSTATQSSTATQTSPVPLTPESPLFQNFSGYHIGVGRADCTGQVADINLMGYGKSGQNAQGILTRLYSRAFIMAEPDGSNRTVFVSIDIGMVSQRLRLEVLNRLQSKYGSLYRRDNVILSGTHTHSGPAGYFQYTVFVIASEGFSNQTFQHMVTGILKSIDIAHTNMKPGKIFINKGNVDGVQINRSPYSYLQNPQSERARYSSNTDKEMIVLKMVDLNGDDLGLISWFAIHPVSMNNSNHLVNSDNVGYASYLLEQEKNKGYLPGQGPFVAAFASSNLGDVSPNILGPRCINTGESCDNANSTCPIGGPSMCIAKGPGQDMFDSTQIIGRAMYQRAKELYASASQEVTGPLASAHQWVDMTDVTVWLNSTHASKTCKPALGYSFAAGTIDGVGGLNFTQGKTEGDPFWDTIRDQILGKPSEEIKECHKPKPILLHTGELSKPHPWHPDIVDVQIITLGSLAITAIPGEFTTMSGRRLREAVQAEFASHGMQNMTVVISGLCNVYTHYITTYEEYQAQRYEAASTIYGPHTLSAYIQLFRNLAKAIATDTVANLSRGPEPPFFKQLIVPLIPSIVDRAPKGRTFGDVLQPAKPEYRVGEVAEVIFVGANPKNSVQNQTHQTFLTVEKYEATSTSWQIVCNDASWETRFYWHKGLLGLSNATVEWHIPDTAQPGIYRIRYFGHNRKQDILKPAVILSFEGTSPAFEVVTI
Method in brief: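 HeLa cells stably carrying ACER2, ASAH2 or empty vector, grown to 60% confluence, given tetracycline 5 ng/mL overnight, then treated 1 h with compound (1 or 10 µM) or ethanol; sphingolipids extracted and Sph measured by LC–MS/MS per nmol lipid phosphate, also given as Sph ratio of ACER2 or ASAH2 cells to vector cells.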

[25] = target: T3, Sphingomyelin phosphodiesterase (Homo sapiens) (UniProt P17405); experiment: Inhibition of lysosomal ASMase activity in human MCF7 cells assessed as [methyl-14C]choline release at 10 uM after 1 hr; assay type: cell-based
T3 sequence (whole entry): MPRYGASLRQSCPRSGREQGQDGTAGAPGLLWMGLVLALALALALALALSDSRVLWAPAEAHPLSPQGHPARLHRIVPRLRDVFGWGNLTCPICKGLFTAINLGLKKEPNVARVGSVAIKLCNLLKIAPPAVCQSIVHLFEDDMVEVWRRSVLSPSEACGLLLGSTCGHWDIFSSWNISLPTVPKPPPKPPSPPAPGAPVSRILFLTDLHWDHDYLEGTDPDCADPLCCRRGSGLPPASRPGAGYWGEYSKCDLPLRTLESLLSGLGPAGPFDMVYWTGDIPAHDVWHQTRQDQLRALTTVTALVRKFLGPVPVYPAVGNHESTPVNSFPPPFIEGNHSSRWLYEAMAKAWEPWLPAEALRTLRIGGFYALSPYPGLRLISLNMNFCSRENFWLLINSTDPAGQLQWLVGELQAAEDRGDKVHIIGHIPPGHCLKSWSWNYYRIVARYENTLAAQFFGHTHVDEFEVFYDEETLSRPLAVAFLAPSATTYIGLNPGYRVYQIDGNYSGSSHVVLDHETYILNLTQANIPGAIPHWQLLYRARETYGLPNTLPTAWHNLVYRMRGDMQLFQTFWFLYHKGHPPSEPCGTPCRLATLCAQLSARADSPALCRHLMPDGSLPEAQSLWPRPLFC
Method in brief: (§5)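 MCF7 cells treated 1 h with compound or vehicle, lysed in 0.2% Triton X-100/50 mm Tris-HCl pH 7.4 with EDTA and protease/phosphatase inhibitors; clarified lysate incubated with 100 µM porcine brain SM plus choline-[methyl-14C] SM in Triton micelles, 250 mM sodium acetate pH 5.0, 1.0 mM EDTA, 30 min at 37 °C; aqueous-phase 14C counted after Folch extraction; triplicates, % control.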

[26] = target: T3, Sphingomyelin phosphodiesterase (Homo sapiens); experiment: Inhibition of lysosomal ASMase activity in human MCF7 cells assessed as [methyl-14C]choline release at 1 uM after 1 hr; assay type: cell-based; method in brief: as §5
MCF7 [27] = experiment: Reduction in alpha-ACDase level in human MCF7 cells at 1 uM by Western blot analysis
[28] = target: Neutral ceramidase (Homo sapiens) (UniProt Q9NR71); experiment: Inhibition of NCDase in human MCF7 cells assessed as release of [3H] palmitic acid at 10 uM after 1 hr
[29] = tested on: Alkaline ceramidase 2 (Homo sapiens); experiment: Inhibition of AlkCDase in human HeLa cells expressing […] assessed as increase in Sph level at 10 uM after 1 hr by LC-MS/MS analysis
[30] = tested on: Alkaline ceramidase 2 (Homo sapiens); experiment: Inhibition of AlkCDase in human HeLa cells expressing […] assessed as fold increase in Sph level at 1 uM after 1 hr by LC-MS/MS analysis
[31] = tested on: Alkaline ceramidase 2 (Homo sapiens); experiment: Inhibition of AlkCDase in human HeLa cells expressing […] assessed as fold increase in Sph level at 10 uM after 1 hr by LC-MS/MS analysis
MCF7 [32] = experiment: Drug formation in human MCF7 cells treated with LCL596 up to 2 to 5 hrs by LC-MS/MS analysis; assay type: ADME, cell-based; method in brief: as §2

For `CCCCCCCCCCCCCC(=O)N[C@H](CO)[C@H](O)c1ccc([N+](=O)[O-])cc1`, the IC50 (Acid ceramidase) was 27.7 µM, the inhibition [1] was 95% and the inhibition (MCF7 [2]) was “Active”. It also gave an inhibition at 50 µM (MCF7 [3]) of 70%, an inhibition at 50 µM (MCF7 [4]) of 40% and an Activity (MCF7 [5]) of 140%. The Activity (MCF7 [6]) was 270%, the solubility [7] was 0.008 mg/mL (≈ 18.9 µM) and the Drug metabolism (MCF7 [8]) was “metabolite_detected”. For the same compound, the inhibition [9] was “Active”, the Activity (MCF7 [10]) was “inactive” and the inhibition [11] was 50%. For the same compound, the inhibition [12] was 20%, the inhibition [13] was 40% and the inhibition [14] was “inactive”.

With `CCCCCCCCCCCCCC(=O)N[C@H](COC(=O)CN(C)C)[C@H](O)c1ccc([N+](=O)[O-])cc1.Cl` the inhibition [1] was “Active”, the LD50 [15] was 3900 mg/kg and the Drug metabolism (MCF7 [8]) was “metabolite_detected”. For the same compound, the Drug uptake (MCF7 [16]) was “Active”, the inhibition [17] was “Active” and the inhibition [9] was “Active”. For the same compound, the inhibition at 10 µM (MCF7 [18]) was 60%, the Activity (MCF7 [19]) was “inactive” and the Activity (MCF7 [20]) was 180%.

With `CCCCCCCCCCCCCC(=O)N[C@H](COC(=O)CN(C)C)[C@H](OC(=O)CN(C)C)c1ccc([N+](=O)[O-])cc1.Cl` the inhibition [1] was “Active”, the LD50 [15] was 3900 mg/kg and the solubility [7] was 430 mg/mL. For the same compound, the Drug uptake (MCF7 [16]) was 27%, the inhibition [17] was “Active” and the inhibition [9] was “Active”. The inhibition (MCF7 [21]) was “tde”, the inhibition at 10 µM (MCF7 [18]) was 97% and the inhibition at 1 µM (MCF7 [22]) was 80%. The inhibition at 1 µM (MCF7 [23]) was 50%, the Activity (MCF7 [19]) was 130% and the inhibition [24] was “inactive”. The Activity (MCF7 [10]) was “Active”, the inhibition [25] was 85% and the inhibition [26] was 30%. For the same compound, the Activity (MCF7 [27]) was “inactive”, the inhibition [28] was “inactive” and the inhibition [29] was “Active”. It also gave a fold change (FC) [30] of 2 and a fold change (FC) [31] of 5.

For `CCCCCCCCCCCCCC(=O)N[C@H](CO)[C@H](OC(=O)CN(C)C)c1ccc([N+](=O)[O-])cc1.Cl`, the inhibition [1] was “Active”, the LD50 [15] was 3900 mg/kg and the Drug metabolism (MCF7 [32]) was “metabolite_detected”. The Drug uptake (MCF7 [16]) was “Active”, the inhibition [17] was “Active” and the inhibition [9] was “Active”. The inhibition at 10 µM (MCF7 [18]) was 60% and the Activity (MCF7 [19]) was “inactive”.
